Source: the EternaBench riboswitch data

System: MS2 coat protein
Test: apparent Kd, MS2 coat protein; higher = weaker binding; RNA-MaP array; FMN 200 µM where present
Procedure, shortened: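 Designs on Illumina sequencing-chip clusters, transcribed by stalled E. coli RNA polymerase, were exposed to SNAP-549-labelled MS2 coat protein in doubling steps from 0.7 or 1.5 nM up to 3 µM, without and then with constant ligand. The buffer held 100 mM Tris-HCl pH 7.5, 80 mM KCl, 4 mM MgCl2, BSA, DTT, yeast tRNA and Tween-20. Apparent Kd values are medians of filtered per-cluster binding-curve fits to green signal normalised to red-channel RNA signal and control-cluster median Fmax.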

[1] = designed as: OFF switch for flavin mononucleotide, no ligand
[2] = ligand present: flavin mononucleotide, designed as: OFF switch for flavin mononucleotide
[3] = designed as: ON switch for flavin mononucleotide, no ligand
[4] = ligand present: flavin mononucleotide, designed as: ON switch for flavin mononucleotide

| Sequence | apparent Kd [1] [nM] | apparent Kd [2] [nM] | apparent Kd [3] [nM] | apparent Kd [4] [nM] |
| --- | --- | --- | --- | --- |
| GAGGUAUAAGGAUAUACAUAGAUACAGACACAUGUUCAAGUACAUGAGGAUCACCCAUGUAGAAGGUAUAUAUC | 33.6 | 30.6 |  |  |
| GAGUGACAUGAGGAUCACCCAUGUGAGGAUAUCGGACGGACCAAGUUAACAUCCGCCGCGAGAAGGCACAUCGG | 114 | 31.1 |  |  |
| GAGUGGAAGGCCGCUACAUGAGGAUCACCCAUGUGCUAAGCACAGGAUAUCGCGCUAGCCCGGCGCGAGAAGGGUGACGGCCUG |  |  | 674 | 339 |
| GAGUUUACGUUUGUCACUUAGCGAGAGGAUAUGGAAAACAAGACAUGAGGAUCACCCAUGUACUAUCAGAAGGCUCGAGUACGA |  |  | 7.26 | 5.59 |
| GAUAGAGAGCAGGAUAUCUUAGAAAUGUAUUAUAGAGAAGGGCUCACAUGAGGAUCACCCAUGUGGUCCUAGAU | 16.4 | 108 |  |  |
| GAUAUAGAGCAGGAUAUCUUAGAUAUGUAAUAAAGAGAAGGGCUCACAUGAGGAUCACCCAUGUGGUCCUAGAU | 18.5 | 113 |  |  |
| GAUCAGCUUGUGAGGAUAUCCGGGCUUAAAGGCUAGGAGAAGGUACAUGAGGAUCACCCAUGUAGAGUCCUGGG | 73.8 | 111 |  |  |
| GAUCCUUCUGUUAGGAUAUGCUACGGGCUUCCGCUGCAGAAGGAACAUGAGGAUCACCCAUGUCAAAUAAAAUC | 20.1 | 80.2 |  |  |
| GAUCCUUCUGUUAGGAUAUGCUUUGGGCUUCCGCAGCAGAAGGAACAUGAGGAUCACCCAUGUCCAAUACCAUC | 42.6 | 41.8 |  |  |
| GAUCGUUUAGAGGAUAUCGUGCUAAACAUUACAUGAGAAGGCUAGACAUGAGGAUCACCCAUGUAUGCUCGUGA | 15.5 | 17.1 |  |  |
| GAUGGAAUAGUCAGGAUAUAAACGUCAGGAUAUGUUUAGAAGGGACAUGAGGAUCACCCAUGUUAAGAUAUGGU | 29.9 | 87.6 |  |  |
| GAUGGACAUGAGGAUCACCCAUGUCAGGAUAUUGUUUGUGGCUAGUUUUGGUUACGGGCGAGAAGGGACUCGUC | 22.6 | 20.7 |  |  |
| GAUUAGUGAGGAUAUAUUUACGAUCCUCAGCUUUAUUCAGGACAUGAGGAUCACCCAUGUAGAAGGCGUUAAUC | 25.8 | 34.6 |  |  |
| GAUUAGUGAGGAUAUGGUAAAGAUAAGAUGAUGAAAGAACUCCAGAAGGCACAUGAGGAUCACCCAUGUAGUAU | 17.4 | 21.6 |  |  |
| GAUUGACGACAAUUACAUGAGGAUCACCCAUGUUGUAGGAUGCAGGAUAUGUGGUAUAUUAUUUAACAGAAGGGCAAUAAUUUU |  |  | 25.8 | 29.3 |
| GCAACGCCUGACAUGAGGAUCACCCAUGUUAGAUUGUUAUGUCAGGAUAUUGUCUAGAAACUAGACAAGAAGGGAUGCGUUGCU |  |  | 304 | 21.8 |
| GCAACGCCUGACAUGAGGAUCACCCAUGUUAGAUUGUUAUGUCAGGAUAUUGUCUCGAAACGAGAUGAGAAGGGAUAUGUUGCU |  |  | 997 | 61.2 |
| GCAAGGCAUGUAGGAUAUCGAGCUCAAAGAGCUCGAGAAGGACAUGAGGAUCACCCAUGUGCUCACAGACAGUGAGCGCCUUGC | 18.4 | 44.4 |  |  |
| GCAAUAGCAUGAGGAUAUGUUGGAGUUUAGACAGCAGAAGGCAUGUCAUAAGACAUGAGGAUCACCCAUGUAAUUACAAUAGCA |  |  | 32.7 | 12.1 |

| Sequence | apparent Kd [1] [nM] | apparent Kd [2] [nM] | apparent Kd [3] [nM] | apparent Kd [4] [nM] |
| --- | --- | --- | --- | --- |
| GCAAUCGCAUGAGGAUAUGCUGGAGUUUAGACAGCAGAAGGCAUGUCAUAAGACAUGAGGAUCACCCAUGUAGUUACAAUGGCA |  |  | 41 | 11.9 |
| GCACGGAUGGUAGGAUAUCAUUGCGAUUAGCUAUGAGAAGGACCACAUGAGGAUCACCCAUGUCCUCUAAUUAGCCUUCCGUGC | 179 | 297 |  |  |
| GCACGGCAUGUAGGAUAUGCAUAGCAUUGCUAUGCAGAAGGACAUGAGGAUCACCCAUGUAUGUAUUCCAUACAUUUCCCGUGC | 5.5 | 7.65 |  |  |
| GCACUCAAGUUAGGAUAUGGACCAGAAACUGGUCCAGAAGGAACAUGGGAACAUGAGGAUCACCCAUGUUCCAGAAACGAGUGC |  |  | 840 | 186 |
| GCACUGACAGGAUAUACAUGAGGAUCACCCAUGUGACCCUUACAGUACUCGCGUACUGGUAGAAGGGUCUGUGC |  | 140 |  |  |
| GCACUGGAUGUAGGAUAUCAGGACGAUAAGUCCUGAGAAGGACAUGAGGAUCACCCAUGUCUCAAAACCAGUGCAUAUAAUAUA | 13.2 | 19.1 |  |  |
| GCACUGGAUGUAGGAUAUCAGGACGAUAAGUCCUGAGAAGGACAUGAGGAUCACCCAUGUCUCAUAAACCAGUGCUAUAAUAUA | 14.6 | 18.8 |  |  |
| GCACUUGCGUAGAAGGUACUAUAUAAUGCAGUGUAAGGAUAUACAUACAUGAGGAUCACCCAUGUAAAUGGAAUUUGCAAGUGC |  |  | 11.8 | 9.15 |
| GCAGAACAUGAGGAUCACCCAUGUCUCUAAUAUCGAGGAUAUGGGCACGGUAUAUCCGAACCAGAAGGCGAACUGC |  |  | 272 | 60 |
| GCAGACGUAGUGAGGAUAUGCUCUACCUCGGUAGAGCAGAAGGCACAUGAGGAUCACCCAUGUGGUUCUUCUGC | 28.2 | 339 |  |  |
| GCAGCACAAUAUUACAUGAGGAUCACCCAUGUCGAUUGUUAUGAGGAUAUGCAUCGUAUGAAGUUGCAGAAGGCAUUGUGCUGC |  |  | 9.4 | 6.09 |
| GCAGCUAAUAUUAUACAUGAGGAUCACCCAUGUUACAUGUGUAAGGAUAUUGAUGUUUAUAUAAACAAGAAGGUACGAAGCUGC |  |  | 20.5 | 13.1 |
| GCAGGAUAAGUGAGGAUAUACCUAUGGAUACAUAGGUAGAAGGUACAUGAGGAUCACCCAUGUUCCUUACCUGC | 11.9 | 13.4 |  |  |
| GCAUCCAAUGUGAGGAUAUACCUCUGGAUACAUAGGUAGAAGGCACAUGAGGAUCACCCAUGUCCUAAGGAUGC | 130 | 149 |  |  |
| GCAUCCCAUGUCAGGAUAUGCUGUACCUUGGUACAGCAGAAGGGACAUGAGGAUCACCCAUGUGCCUAGGAUGC | 51.2 | 438 |  |  |
| GCAUGAGACUAAGGAUAUGAUGUACCUAUAUGUGACAUGAGGAUCACCCAUGUGGUAAGUAUGAUUCAGAAGGUAGAGACAUGC |  |  | 33.7 | 21.3 |
| GCAUGAUACUAGGAUAUCAGCAUACUUCAAUGUUGAGAAGGAGUAACAUGAGGAUCACCCAUGUAUCCAACAUG | 59.4 | 166 |  |  |
| GCAUGCAAGUAGAAGGUCGGAUAUUUUGAUACCGAAGGAUAUGCAGAAUCAUAUCCACAUGAUAACAUGAGGAUCACCCAUGUA | 15.3 | 12.7 |  |  |
| GCAUGUAAGCAGAAGGGCAGAUAUUUUGAUACUGCAGGAUAUGCAGAAUCAUAUCCACAUGAUAACAUGAGGAUCACCCAUGUA | 32.3 | 29 |  |  |

| Sequence | apparent Kd [1] [nM] | apparent Kd [2] [nM] | apparent Kd [3] [nM] | apparent Kd [4] [nM] |
| --- | --- | --- | --- | --- |
| GCAUUGAGUGUGAGGAUAUGCUGGUCCUUGGAUCAGCAGAAGGCACAUGAGGAUCACCCAUGUGAAUACAAUGC | 20.9 | 116 |  |  |
| GCCAACGCAUGAGGAUAUGCUCCCGUUUCGGGAGCAGAAGGCAUGUCAUAAGACAUGAGGAUCACCCAUGUAGUUAACAUGGCA |  |  | 572 | 31.2 |
| GCCAGGCAUGUAGGAUAUCCAUUGCGUCGCGUUGGAGAAGGGCAGCACACAUGAGGAUCACCCAUGUGGUCUCCCAUGUAGUGU | 163 | 206 |  |  |
| GCCAUCAUAUGAGGAUAUGACACCGAAACGGUGUCAGAAGGCAUGUCGAUAGACAUGAGGAUCACCCAUGUUUACAUGAUGGCA |  |  | 91.5 | 20.7 |
| GCCAUCAUAUGAGGAUAUGACACCGAAACGGUGUCAGAAGGCAUGUCGAUAGACAUGAGGAUCACCCAUGUUUAGAUGAUGGCA |  |  | 104 | 21.5 |
| GCCAUCGCAUGAGGAUAUGCUCCCGUUUCGGGAGCAGAAGGCAUGUCACAAGACAUGAGGAUCACCCAUGUAGUUAAGAUGGCA |  |  | 194 | 8.52 |
| GCCAUCGCAUGAGGAUAUGCUCCGGUUUCCGGAGCAGAAGGCAUGUCAUAAGACAUGAGGAUCACCCAUGUAGCUAAGAUGGCA |  |  | 307 | 11.9 |
| GCCAUCGCAUGAGGAUAUGCUCCGGUUUCCGGAGCAGAAGGCAUGUCGUAAGACAUGAGGAUCACCCAUGUAGUCAAGAUGGCA |  |  | 912 | 41.5 |
| GCCAUCGCAUGAGGAUAUGCUCCGGUUUCCGGAGCAGAAGGCGUGUCAUUAGACAUGAGGAUCACCCAUGUAGUUAAGAUGGCA |  |  | 489 | 21.3 |
| GCCAUCGCAUGAGGAUAUGGCACCGAAACGGUGCCAGAAGGCAUGUCAAUAGACAUGAGGAUCACCCAUGUAUUAUCGAUGGCA |  |  | 274 | 29.1 |
| GCCAUCGUAUGAGGAUAUGGCACCGAAACGGUGCCAGAAGGCAUGUCUAUAGACAUGAGGAUCACCCAUGUGUUAUCGAUGGCA |  |  | 146 | 14.8 |
| GCCAUCUCAUGAGGAUAUGCUCCCGUUUCGGGAGCAGAAGGCAUGUCAUAAGACAUGAGGAUCACCCAUGUAGUUAAGAUGGCA |  |  | 286 | 11.8 |
| GCCCAACAUGAGGAUCACCCAUGUAAGGAUAUUGGAUGUGUGUGGAAACAUAUAUAAACGAGAAGGUACAGGGC | 38.4 | 28.9 |  |  |
| GCCCGGGCAGGAUAUGCCCGGGCGCACAUGAGGAUCACCCAUGUGGCCCUGUGCCGUCCGGCAGAAGGGCCCGGGC | 90.1 | 87.4 |  |  |
| GCCCUCGCUGAGGAUAUUAUCUGGCUCGACUGAUAAGAAGGCAGUACAUGAGGAUCACCCAUGUGGUUCGUUCG | 50.5 | 142 |  |  |
| GCCUAGACUAGGCCCACGGCAUCACAGGAUAUGCCAAUCACAUGAGGAUCACCCAUGUCAACUCCGCAGAAGGGUGAUAUCGUG |  |  | 235 | 14.3 |
| GCCUGCUGGCAAGGAUAUUCUGUGCGGUUCCGGCUCGUGUCUGUUACAUGAGGAUCACCCAUGUGGGAGAAGGUGUCUGUGGCC | 6.21 | 5.88 |  |  |
| GCCUUAUCCGUCAGGAUAUACAGCCGUUAGUUGUUGUAGAAGGGACAUGAGGAUCACCCAUGUACGUACCAUUG | 18.7 | 30.7 |  |  |
